Screening results deposited in PubChem BioAssay by Broad Institute.
Most compounds without a hit are left out; they make up all but 2.6% or so of the library.
Ecoli rRNA inh = inhibitors of bacterial rRNA selective over humanized ribosomes. GFP signal change (wild-type ribosome), % (no concentration beside the values). 1.6% of 350,000 active. E. coli WT GFP vs humanized-ribosome RFP mutants, fluorescence, 24 h; stronger effect = lower value; DMSO median 0, no signal -100;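 active = significant combined selectivity score with lowered wild-type GFP, culture density cut under 30%, mutant RFP and density less affected; inactive = any of these conditions unmet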
AF4-AF9 inh = blocks AF4 peptide binding to human AF9; P42568; AlphaScreen, biotin-AF4 peptide binding to FLAG-AF9; inhibition, % at 10 µM; 0.47% of 350,000 active;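 active = every replicate reaching a set inhibition limit, whatever the replicate mean, cut at about 25% in these data; inconclusive = mean inhibition reaches that limit but some replicates miss it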;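 note: 0% = plate neutral control median and 100% = total signal loss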
E-sel inducer = induces E-selectin expression in human endothelial cells; HUVEC E-selectin immunofluorescence imaging; normalized: neutral wells 0, TNF-alpha wells 100; activation, % at 7.58 µM; 0.37% of 260,000 active;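 active = mean E-selectin-positive cell signal at least 10% of the positive control, reached in at least 60% of replicates, without over 20% cell loss; inconclusive = no rule given, readout overlaps actives, possibly toxicity-flagged; inactive = the rest, including those meeting only one limit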
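Assay system: HUVEC, human umbilical vein endothelial cells / Amount: 3,000 HUVEC/well / Controls: TNF-alpha positive control, DMSO neutral control / Compound dosing: single concentration / Medium: EGM-2 over gelatin coat / Evaluation: percent E-selectin-positive cells / Signal: immunofluorescence imaging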
GSIS activator = primary screen for activators of insulin secretion dependent on glucose, INS-1E cells, GLuc reporter luminescence; INS-1E GLuc reporter insulin secretion, 2-3 h; activation, % at 16.6 µM; 0.61% of 370,000 active;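 active = lowest replicate activation of at least 40%, so every replicate reaches that level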;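 note: 0% = median of neutral control wells and 100% = median of IBMX positive control wells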
RAD54 inh = inhibitors of human RAD54 branch migration | RAD54 Holliday junction branch migration, FAM/BHQ fluorescence | inhibition, % at 10.4 µM | 0.14% of 360,000 active | AID 602329;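 active = mean normalized replicate activity at least 40 and at least half of replicates scoring 40 or more; inconclusive = only one of the two criteria met; inactive = mean below 40 and under half of replicates reaching 40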;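 note: 0% = median of neutral control wells and 100% = median of positive control wells; inhibitors cause a drop in the FAM fluorescence signal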
Target sequence (Q92698 whole entry, looked up): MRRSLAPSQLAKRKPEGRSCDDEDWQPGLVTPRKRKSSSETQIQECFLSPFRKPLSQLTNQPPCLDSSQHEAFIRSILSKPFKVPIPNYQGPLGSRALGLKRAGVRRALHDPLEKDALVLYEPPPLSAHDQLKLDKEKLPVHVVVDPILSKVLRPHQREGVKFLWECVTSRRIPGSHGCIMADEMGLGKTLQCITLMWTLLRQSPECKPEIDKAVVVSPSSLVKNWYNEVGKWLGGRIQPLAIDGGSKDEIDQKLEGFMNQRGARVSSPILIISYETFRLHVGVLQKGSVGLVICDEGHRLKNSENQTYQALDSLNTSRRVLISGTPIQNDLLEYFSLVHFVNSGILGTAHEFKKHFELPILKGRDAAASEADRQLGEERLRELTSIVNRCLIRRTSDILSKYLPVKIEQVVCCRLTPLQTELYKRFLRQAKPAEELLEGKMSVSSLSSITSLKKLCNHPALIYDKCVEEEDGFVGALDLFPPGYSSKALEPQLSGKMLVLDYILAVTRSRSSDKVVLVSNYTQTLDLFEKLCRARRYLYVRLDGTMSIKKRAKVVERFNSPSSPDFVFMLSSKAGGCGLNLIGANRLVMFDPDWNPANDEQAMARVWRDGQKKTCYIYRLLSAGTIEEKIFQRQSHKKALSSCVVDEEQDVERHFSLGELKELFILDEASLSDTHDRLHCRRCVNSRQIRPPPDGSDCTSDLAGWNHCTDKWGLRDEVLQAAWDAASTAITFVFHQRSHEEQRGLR
RAD52 inh = RAD52 (human) annealing inhibition | 0.46% of 360,000 active | P43351 | recombinant RAD52 DNA annealing, FRET fluorescence | inhibition, % at 18.7 µM;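 active = every replicate showing at least 50% inhibition; inconclusive = mean inhibition at least 50% but not in every replicate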
Active calls of the source: *; ? = inconclusive; . = not tested or not shown; ! = a repeat was not active.

SMILES	Ecoli rRNA inh	AF4-AF9 inh	E-sel inducer	GSIS activator	RAD54 inh	RAD52 inh
C[C@H](CO)N1C[C@H](C)[C@H](CN(C)C(=O)Cc2ccccn2)Oc2cc(C#Cc3ccccc3)ccc2S1(=O)=O	-11	2	1	-12	5	-27
N#Cc1cccc(-c2ccc(C3[C@H]4CNC[C@@H]3N4Cc3cc(-c4ccccc4)on3)cc2)c1 (stereo partly specified)	-59	-6	0	72*!	.	63*
CCC(C(=O)NCCc1ccc(C)cc1)n1nc(C)c2c(C)n(-c3ccccc3)nc2c1=O (stereo unspecified)	-21*	1	0	-26	-17	-7
Cc1ccc(Sc2ccc(CN3CCCCC3)cc2[N+](=O)[O-])cc1	-34	29*	3	-12	.	-4
O=C(COc1ccc2ccccc2c1Br)N1CCCC1	-26*	-6	.	-17	2	-1
COC(=O)c1c2oc(c1C(=O)OC)C(=O)N[C@@H](Cc1ccccc1)Cn1cc(nn1)CNC(=O)[C@@H](Cc1ccccc1)NC(=O)N[C@@H](CO)CC2	.	0	.	.	-4	1
COc1cccc(NC(=O)COc2cccc(-n3cnnn3)c2)c1	2	-9	.	8	.	-17
O=C(CN1CCN(c2ncccn2)CC1)N(Cc1ccccc1)c1ccc(F)cc1	-35*	-9	.	-34	-12	3
Cc1cc(C(=O)N/N=C/c2cccc(OC(=O)c3cccc(Br)c3)c2)n[nH]1	6	-1	1	-3	-4	7
Cc1nn(-c2ccccc2)c(N)c1N=Nc1cccnc1	-22*	12	0	-10	.	-6
CC(C)NC(=O)N(C)C[C@H]1Oc2ncc(-c3ccccc3F)cc2C(=O)N([C@@H](C)CO)C[C@H]1C	3	-4	0	24	-4	-8
CCC(=O)Nc1ccc(F)c(Cl)c1	.	.	.	.	4	.
O=C(CCN1C(=O)/C(=C/c2cccs2)SC1=S)Nc1ccccc1O	-3	-4	30*	2	-12	-79
CCN1C(=O)[C@H]2[C@@H](c3ccc(C)cc3)N3C(=O)N(c4ccc(C)cc4)C(=O)[C@@]3(Cc3ccc(Cl)cc3)[C@H]2C1=O	-28*	2	0	.	5	-1
CCCCn1c(NC(C)CC)nc2c1c(=O)[nH]c(=O)n2C (stereo unspecified)	.	.	.	129*	3	.
O=C(CP(=O)(c1ccccc1)c1ccccc1)Nc1nc2ccccc2s1	-36*	.	1	-18	.	-7
CCn1c(O)c(/C=N/N=C/c2ccc(OC)cc2)c2cc(C3=NNC(=O)CC3)ccc21	10	-15	.	65*	-11	-118
CO[C@H]1CN(C)C(=O)c2cc(NC(=O)c3ccccc3)ccc2OC[C@@H](C)N(C)C[C@H]1C	1	-2	0	5	-4	9
CN(CC(=O)Nc1ccccc1Cl)C(=O)CSc1nc2ccccc2s1	-26*	-7	0	-7	10	-30
O=C(c1ccccc1)c1nccn1-c1ccc(Cl)nn1	-36*	5	0	16	-3	-9
C[C@H](NC(=O)[C@@H]1[C@@H](CO)[C@@H]2Cn3c(cccc3=O)[C@@H]2N1CC1CC1)c1ccccc1	0	1	0	6	2	-10
Fc1cccc(CN2[C@@H]3CNC[C@H]2C3c2ccc(-c3cccc(F)c3)cc2)c1 (stereo partly specified)	-54	2	-1	-4	.	51*!
Fc1cccc(NCCc2c[nH]c3ccccc23)n1	-14	8	0	-14	10	6
COc1cc(S(=O)(=O)N(Cc2cccnc2)Cc2ccco2)ccc1-n1cnnn1	-9	-1	.	8	6	-25
CC(Nc1ncnc2ccccc12)c1ccccc1 (stereo unspecified)	-30*	1	0	-63	3	-7
SMILES	Ecoli rRNA inh	AF4-AF9 inh	E-sel inducer	GSIS activator	RAD54 inh	RAD52 inh
O=S(=O)(Nc1ccccc1)c1ccc2c(c1)CCO2	-7	48*	0	-4	-8	-9
C=CCNC(=S)Nc1ccc2cn[nH]c2c1	12	-5	0	40*	.	-13
CN(C)c1ccc(C2C3CCCc4ccccc4C3=NN2C)cc1 (stereo unspecified)	-27*	30*	.	0	.	-9
CC(=O)Nc1nc(CC(C)C)cc(-c2ccco2)c1C#N	.	.	.	48*	-5	.
CCCC1c2ccsc2CCN1C(=S)NC (stereo unspecified)	-36*	-2	.	.	.	0
Cc1ccc(C(=O)c2sc3nc4c(cc3c2N)CCC4)cc1	.	.	.	74*	5	.
O=C(NCCCN1CCOCC1)c1cc2c(=O)[nH]c3ccccc3c2s1	-8	.	.	6	23	-215
N#C/C(=C\c1cn(CCOc2ccccc2)c2ccccc12)C(=O)NCc1cccs1	.	.	.	99*	-10	.
Cc1ccc(S(=O)(=O)N[C@@H]2CC[C@@H](CC(=O)N3CCC(Cc4ccccc4)CC3)O[C@H]2CO)cc1	4	-1	0	-27	0	4
C[C@@H]1CCCCO[C@H](CN(C)Cc2ccncc2)[C@H](C)CN([C@@H](C)CO)C(=O)c2cc(NS(=O)(=O)c3ccc(F)cc3)ccc2O1	-2	1	0	-7	-2	4
O=C(N/N=C/c1ccc(F)cc1)c1cc(-c2ccco2)nc2ccccc12	.	.	.	.	2	.
CCNC(=O)[C@@H]1[C@@H](CO)[C@@H]2Cn3c(ccc(-c4ccc(F)cc4)c3=O)[C@H]1N2C	5	-5	0	7	-3	8
CC(C)NC(=O)Nc1ccc2c(c1)C(=O)N([C@H](C)CO)C[C@@H](C)[C@H](CN(C)S(=O)(=O)c1ccc(F)cc1)O2	-2	0	0	4	14	9
CC(C)CC#Cc1ccc2c(c1)O[C@@H](CN(C)Cc1ccccc1)[C@@H](C)CN([C@H](C)CO)S2(=O)=O	0	.	0	51	.	.
COc1ccc(NC(=O)N(C)C[C@@H]2Oc3ccc(NC(=O)Nc4ccc(F)cc4)cc3C(=O)N([C@H](C)CO)C[C@@H]2C)cc1	-4	1	0	-10	2	-7
CCNC(=O)C[C@@H]1CC[C@H]2[C@@H](COc3ccc(NC(=O)Nc4cccc(OC)c4)cc3C(=O)N2C)O1	-3	.	0	4	-4	.
O=C(COc1ccccc1Cl)NC(=S)N1CCc2ccccc21	-52*	7	.	1	.	-28
CCOC(=O)NC(N(O)c1cccc(Cl)c1)C(Cl)(Cl)Cl (stereo unspecified)	-28*	2	.	-15	-12	-15
CC(C)NC(=O)N(C)C[C@H]1Oc2ccc(NC(=O)C3CCCCC3)cc2CC(=O)N([C@@H](C)CO)C[C@H]1C	1	-3	0	10	5	1
CN(C)C(=O)c1ccc(-c2ccc(C3[C@@H]4CN(C(=O)C5CCCCC5)C[C@H]3N4)cc2)cc1 (stereo partly specified)	4	-12	0	-17	.	6
COC(=O)c1c(C(=O)OC)c(-c2ccc(Cl)c(Cl)c2)n2c1CCC2	-29*	9	.	-34	.	-4
